Reference: ChEMBL document CHEMBL1125032, “Structure-activity relationship of antiestrogens. Effect of the side chain and its position on the activity of 2,3-diaryl-2H-1-benzopyrans” (J Med Chem, 1990)

Experiments:
[1] = molecular target: Estrogen receptor beta (Rattus norvegicus) (UniProt Q62986); assay: Mean percent inhibition of Estrogen receptor beta in rat; parameters: concentration or dose not given beside the values; settings: concentration not given here
Procedure, shortened: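 Immature female rats were dosed subcutaneously with 10 µg/rat for three days together with 0.3 µg E2 at a separate site. Uterine weight was read 24 h after the last dose. Inhibition of E2-stimulated uterine growth was calculated from the mean uterine weights of the vehicle-alone, E2-alone and compound-plus-E2 groups.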

[2] = molecular target: Anti-estrogen binding site (AEBS) (Homo sapiens) (UniProt Q15125+Q9UBM7); assay: Relative binding affinity against Antiestrogen binding site(AEBS); type: functional; settings: Rattus norvegicus
Procedure, shortened: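 Rat liver microsomal fraction was first incubated 2 h at 4 °C with 2 µM diethylstilbestrol to saturate ER sites. It was then incubated 18 h at 4 °C with competitor (1×10⁻⁹ to 3×10⁻⁶ M) and ³H-tamoxifen (1×10⁻⁹ M) in 35% DMF–TEA buffer. Charcoal-dextran was added for 15 min at 4 °C, the tubes were centrifuged at 1000g, and the supernatant was counted.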

[3] = molecular target: T1, Estrogen receptor (Rattus norvegicus) (UniProt P06211+Q62986); assay: Relative binding affinity against estrogen receptor(ER); type: protein assay
Procedure, shortened: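 Uterine cytosol came from immature rats primed with 0.1 µg E2 24 h before sacrifice. It was incubated 18–20 h at 4 °C, in triplicate, with competitor (10⁻⁴–10⁻⁹ M) and ³H-E2 (5×10⁻⁹ M) in TEA buffer, pH 7.4, containing 7% DMF. Free ligand was removed with charcoal-dextran (20 min), and bound radioactivity was measured by scintillation counting.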

[4] = molecular target: T1, Estrogen receptor (Rattus norvegicus); assay: Estrogenic activity as mean uterine weight in rats on 10 ug dose; type: functional
Procedure, shortened: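 Immature female Charles Foster rats (21–23 days old, 25–40 g) received 10 µg/rat subcutaneously, suspended in 0.1 mL propylene glycol–0.9% saline (1:1, v/v), daily for three days. Controls received vehicle alone. Uterine wet weight was taken at autopsy 24 h after the final dose and given as mean ± SD in mg from 6–9 animals.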

[5] = molecular target: T1, Estrogen receptor (Rattus norvegicus); assay: Antiestrogenic activity in presence of unlabeled estradiol as mean uterine weight in rats after 0.3 ug dose; type: functional
Procedure, shortened: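 Immature female Charles Foster rats (21–23 days old, 25–40 g) were given 10 µg/rat of compound subcutaneously in 0.1 mL propylene glycol–0.9% saline (1:1, v/v) on three consecutive days. They were co-injected with 0.3 µg E2 at a different site. Controls got E2 plus vehicle. Uteri were weighed 24 h after the last injection. Values are mean ± SD, 6–9 animals.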

Estrogen receptor beta (Rattus norvegicus), sequence (Q62986 whole entry): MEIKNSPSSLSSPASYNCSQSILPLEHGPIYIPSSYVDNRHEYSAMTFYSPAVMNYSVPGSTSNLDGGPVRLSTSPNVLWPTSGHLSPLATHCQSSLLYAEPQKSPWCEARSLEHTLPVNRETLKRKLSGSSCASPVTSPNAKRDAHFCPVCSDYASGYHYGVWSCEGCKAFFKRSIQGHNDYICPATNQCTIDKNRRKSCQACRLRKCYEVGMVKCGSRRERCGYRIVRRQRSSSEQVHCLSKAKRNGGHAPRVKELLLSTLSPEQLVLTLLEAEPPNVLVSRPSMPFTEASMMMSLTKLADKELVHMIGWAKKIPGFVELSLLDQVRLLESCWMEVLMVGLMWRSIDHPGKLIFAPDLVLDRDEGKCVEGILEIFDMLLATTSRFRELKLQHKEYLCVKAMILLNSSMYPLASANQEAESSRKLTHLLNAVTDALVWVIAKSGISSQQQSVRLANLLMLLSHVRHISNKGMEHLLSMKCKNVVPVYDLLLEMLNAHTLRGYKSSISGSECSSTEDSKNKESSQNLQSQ

| inhibition [1] [%] | relative binding affinity (RBA) [2] | relative binding affinity (RBA) [3] | Mean weight [4] [mg] | Mean weight [5] [mg] | Compound |
| --- | --- | --- | --- | --- | --- |
| 56 | 134 | 0.5 |  | 26.6 | C1=C(c2ccccc2)C(c2ccc(OCCN3CCCC3)cc2)Oc2ccccc21 (configuration not stated) |
| 0 |  | 0.05 | 12.6 | 45.5 | Oc1ccc(C2Oc3ccccc3C=C2c2ccccc2)cc1 (configuration not stated) |
| 0 |  | < 0.001 | 17.4 | 42.2 | C1=C(c2ccccc2)C(c2cccc(OCCN3CCCCC3)c2)Oc2ccccc21 (configuration not stated) |
| 0 |  |  | 8.7 | 45.9 | CCCCNCC(O)COc1ccc(C2Oc3ccccc3C=C2c2ccccc2)cc1 (configuration not stated) |
|  |  |  | 20.7 | 38.8 | OCC(O)COc1ccc(C2Oc3ccccc3C=C2c2ccccc2)cc1 (configuration not stated) |

Second part, the molecule before the results:

| Compound | inhibition [1] [%] | relative binding affinity (RBA) [2] | relative binding affinity (RBA) [3] | Mean weight [4] [mg] | Mean weight [5] [mg] |
| --- | --- | --- | --- | --- | --- |
| CCC1=C(c2ccccc2)C(c2ccc(OCCN3CCCC3)cc2)Oc2cc(OC)ccc21 (configuration not stated) | 0 | 51 | 2.1 | 34.5 | 40.6 |
| CN(C)CCOc1ccc(C2Oc3ccccc3C=C2c2ccccc2)cc1 (configuration not stated) | 30 | 98 | 0.11 | 33.9 | 36.5 |
| CC1=C(c2ccccc2)C(c2ccc(OCCN3CCCC3)cc2)Oc2ccccc21 (configuration not stated) | 56 | 150 | 9.9 | 27.2 | 27 |
| C1=C(c2ccccc2)C(c2ccc(OCCN3CCCCC3)cc2)Oc2ccccc21 (configuration not stated) | 75 | 225 | 0.3 |  |  |
| C1=C(c2ccccc2)C(c2ccc(OCCN3CCCCCC3)cc2)Oc2ccccc21 (configuration not stated) | 61 | 153 | 0.24 | 19.3 | 23.1 |
| C1=C(c2ccccc2)C(c2ccccc2OCCN2CCCCC2)Oc2ccccc21 (configuration not stated) | 0 |  | < 0.001 | 11.1 | 43.1 |
| COc1ccc2c(c1)OC(c1ccc(OCCN3CCCC3)cc1)C(c1ccccc1)=C2 (configuration not stated) | 48 | 66 | 0.4 |  |  |
